# High-throughput results: PubChem, The Scripps Research Institute Molecular Screening Center
# Compounds with a hit are over-represented: about 3.3% of the library has one in this group of screens.
# PRMT1 FP inh – PRMT1 (human) inhibition, primary screen. Q99873. recombinant PRMT1, activity-based probe fluorescence polarization. inhibition, % at 2.79 µM. 370,000 compounds, 1.3% hits;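 active = inhibition above about 21% made by adding two undisclosed values, limit read from the data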
# rCAG RNA binder – r(CAG) repeat RNA binding; AID 651821; inhibition, % at 3 µM; TO-PRO-1 dye displacement fluorescence; 370,000 compounds, 1.3% hits;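 active = inhibition above the plate cutoff, the mean of all test compounds on that plate plus 3 SD, cut at about 35% in these data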;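 note: 0% = DMSO alone and 100% = 100 µM mitoxantrone as full dye displacement; higher means more dye released from RNA so lower well fluorescence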
# HTRA1 inhibitor – blocks human HTRA1 serine peptidase; recombinant HTRA1, FP-rhodamine activity-based probe, fluorescence polarization; inhibition, % at 5.96 µM; 340,000 compounds, 0.5% hits; AID 504803; in the data active = inhibition above about 36%;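 note: 0% = enzyme with DMSO and 100% = wells lacking enzyme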
# SIAE primary – blocks human sialic acid acetylesterase | inhibition, % at 9.66 µM | Q9HAT2 | AID 1053197 | SIAE FP-Rh probe binding, fluorescence polarization | 370,000 compounds, 0.69% hits;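 active = inhibition above a cutoff: mean of compounds within the control limits plus 3 SD of those, cut at about 17% in these data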;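 note: 0% = plate median of compound wells and 100% = probe without SIAE protein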
# Target sequence (Q9HAT2 whole entry, looked up): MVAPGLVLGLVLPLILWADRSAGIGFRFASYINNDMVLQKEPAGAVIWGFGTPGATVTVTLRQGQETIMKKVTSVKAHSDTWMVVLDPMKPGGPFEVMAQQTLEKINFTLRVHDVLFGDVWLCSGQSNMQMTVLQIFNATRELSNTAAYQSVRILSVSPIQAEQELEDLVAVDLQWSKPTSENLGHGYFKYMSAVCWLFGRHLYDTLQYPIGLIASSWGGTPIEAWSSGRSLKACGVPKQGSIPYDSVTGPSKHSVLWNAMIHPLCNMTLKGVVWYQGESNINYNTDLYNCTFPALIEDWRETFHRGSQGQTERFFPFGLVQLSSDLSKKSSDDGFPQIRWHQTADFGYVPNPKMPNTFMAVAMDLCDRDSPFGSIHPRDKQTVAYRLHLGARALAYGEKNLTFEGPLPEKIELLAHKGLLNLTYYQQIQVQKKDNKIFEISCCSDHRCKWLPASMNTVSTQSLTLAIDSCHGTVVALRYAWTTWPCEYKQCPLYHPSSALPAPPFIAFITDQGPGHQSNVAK
# mABHD4 FP – inhibitors of mouse ABHD4; inhibition, % at 8.92 µM; Q8VD66; AID 720543; 370,000 compounds, 0.54% hits; purified mABHD4, FP-Rh probe fluorescence polarization;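 active = inhibition exceeding the mean over every tested compound plus 3 SD, cut at about 30% in these data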;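 note: 0% = plate median of compound wells and 100% = S159A mutant with DMSO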
#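 Assay system: wild-type mouse ABHD4 protein; compound: single nominal dose of 8.92 µM, 0.89% DMSO final; schedule: 45 min + 60 min at 25 °C; measured by: FP readout, ex 525 nm / em 598 nm; evaluation: % inhibition of FP-Rh probe binding versus controls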
# * hit, by the source's call; . = no result shown.
SMILES,PRMT1 FP inh,rCAG RNA binder,HTRA1 inhibitor,SIAE primary,mABHD4 FP
COc1ncnc2c1NC1=C(S2)C(=NCCC(=O)O)CC(C)(C)C1,28*,-31,15,-5,12
COc1ccccc1-c1cccc2c3c([nH]c12)[C@@H]1C[C@H]2[C@@H](C(=O)N1CC3)[C@H](C)ON2C,-1,5,.,-2,3
Cc1ccc(CNC[C@@]23CO[C@H](c4ccc(Cl)cc4)N2[C@@H](c2ccc(Cl)cc2)SC3)o1,4,4,.,10,-8
Cc1cc(N2C(=O)C(O)=C(C(=O)c3cc4ccccc4o3)C2c2ccc([N+](=O)[O-])cc2)no1 (stereo unspecified),0,46*,-17,1,-12
O=C1C(Cl)=C(Nc2ccccc2O)C(=O)N1c1ccccc1,22*,9,8,4,28
Cc1ccc(Cc2c(-c3ccco3)nc3ccc(C)cn23)cc1,21*,20,.,3,4
COc1cccc(/C=C2\CC3(OC(=O)C(C)(C)C)CCCN2C3)c1 (stereo unspecified),-2,2,.,1,7
CSc1nnc(N2C(=O)C(O)=C(C(=O)c3ccco3)C2c2ccccc2F)s1 (stereo unspecified),17,7,1,0,1
CCn1c(SCC(=O)N/N=C/C=C\c2ccco2)nc2ccccc21,21*,13,2,14,11
O=C(O)CCC(=O)Nc1ccc(SSc2ccc(NC(=O)CCC(=O)O)cc2)cc1,92*,19,5,-5,4
COCCNc1nc(NCCNC(C)=O)c2sc(-c3ccccc3)cc2n1,-8,1,.,4,3
CCN1CCN(c2cc(C(C)C)nc3c(-c4ccccc4)c(C)nn23)CC1,-4,-10,.,18*,14
O=C(Nc1ccccc1)Nc1ccc(Cl)c([N+](=O)[O-])c1,-1,6,-21,54*,-19
N#CC1=C(N)N=C(SCc2cccc3ccccc23)C(C(N)=O)C12CCCCC2 (stereo unspecified),8,2,-21,1,-2
O=C(N/N=C\c1ccccc1OCc1ccccc1)c1ccco1,2,2,-18,-10,-15
O=C(Nc1nnc(-c2ccc3c(c2)CCCC3)o1)c1ccc(Cl)cc1Cl,-4,57*,21,-4,-45
Cc1ccc(O)c(NC2=C(Cl)C(=O)N(Cc3ccccc3)C2=O)c1,24*,17,-12,7,26
COc1ccc(-c2c3c([nH]c(=S)c2C#N)CCC3)cc1,23*,16,-7,-8,-2
CC(C)NC(=O)OC[C@H]1O[C@H](C#Cc2ccc(C(C)(C)C)cc2)C=C[C@H]1O,1,1,.,0,0
Cc1cccc(NC(=S)N(Cc2ccc(Br)cc2)Cc2ccc(C(=O)O)cc2)c1,-3,21,-8,-2,3
COc1ccc(C2C(C(=O)c3cccs3)=C(O)C(=O)N2c2nnc(C)s2)cc1OC (stereo unspecified),.,.,-8,.,.
Nc1cc(C(=O)O)c(N)c2c1C(=O)c1ccccc1C2=O,.,.,82*,.,.
COc1cccc(C2NC(CCSC)(C(=O)O)C3C(=O)N(C(C)C)C(=O)C23)c1O (stereo unspecified),-2,4,-5,21*,-2
Oc1ccc(C2CNCc3sccc32)cc1O (stereo unspecified),46*,4,27,12,24
O=c1oc2ccc(Cl)cc2nc1/C=C(\O)c1cccs1,7,5,3,5,32*
SMILES,PRMT1 FP inh,rCAG RNA binder,HTRA1 inhibitor,SIAE primary,mABHD4 FP
CN(C)c1cccc(/C=C2\CC3(OC(=O)C4CCCC4)CCCN2C3)c1 (stereo unspecified),2,4,.,-2,8
CC1(C)c2ssc(=S)c2-c2ccccc2N1C(=O)c1ccco1,1,0,5,22*,-7
COc1cc(/C=C(\C#N)C(=O)Nc2ccccn2)ccc1O,0,2,2,-1,2
COc1ccc(S[C@]2(C(=O)N(C)C)CC(=O)N(c3ccsc3)[C@@H]2c2ccc(OC)cc2)cc1,-1,2,.,-1,0
Cc1c(CC(=O)O)c(=O)oc2cc3oc4c(c3cc12)CCCC4,-2,8,-4,2,7
O=C(Nc1nc(=O)c2ccccc2s1)c1ccccc1,75*,3,-3,0,13
CCC[C@H]1[C@@H](NC(=O)C2CCC2)CC[C@@]23CCCN2C(=O)CCC[C@@H]13,3,.,.,1,-5
CC(C)C1N=C2c3ccccc3N=C(SCc3cc(=O)n4cc(Cl)ccc4n3)N2C1=O (stereo unspecified),-1,-2,-4,19*,3
COc1ccc(/C(O)=C/C(=O)C(=O)NNC(=O)C(O)(c2ccccc2)c2ccccc2)cc1,-1,44*,15,-1,-3
CCN(CC)C(=O)Oc1ccc2c(c1)O/C(=C\c1ccco1)C2=O,16,19,0,-4,21
COc1ccc(CNC2CCC23CCC(C)CC3)cc1OC (stereo unspecified),-3,.,.,-6,6
CCOC(=O)N1CCN(c2cc(NCCC(=O)O)c3c4c(onc24)-c2ccccc2C3=O)CC1,.,.,40*,.,.
COc1ccc(CN2C(=O)C(CC(=O)NCCc3ccccn3)CC(C(=O)N3CCOCC3)=C2C)cc1 (stereo unspecified),2,1,.,-1,8
Cc1ccc(C(=O)NCCc2sc(C)nc2C)cc1,23*,-3,-1,-1,2
COc1cc(NC(=S)N2CCN(C(=O)c3ccco3)CC2)c(OC)cc1Cl,6,0,-1,1,-1
COc1cccc(C=Nc2ccc(N3CCOCC3)cc2)c1O,0,-1,17,9,20
COC(=O)[C@H](C(C)C)N(Cc1cn(Cc2ccccc2)nn1)S(=O)(=O)c1ccc(F)cc1Br,3,1,.,1,-2
CC(=O)NCCc1nc2cc(NC(=O)c3cccc([N+](=O)[O-])c3)ccc2n1C,.,.,-2,.,.
CCOC(=O)c1c(Nc2ccc(Cl)cc2)sc(/C=C2\C=Nc3ccccc32)c1O,-3,8,-7,-6,5
COc1cc(N)c2ncccc2c1Cl,8,5,6,15,34*
O=C(O)c1ccccc1CSC1=NCCS1,21*,9,6,0,-4
Cc1cc(C(=O)NNC(=O)/C=C/c2ccco2)c(C)o1,23*,26,-5,-1,0
O=c1ccc2ccccc2c2ccccc12,5,2,.,-8,3
COc1ccc(/C=N/NC(=O)c2nn(-c3ccc(C)c(C)c3)c(=O)c3ccccc23)cc1,1,2,2,-16,-1
O=C(NCc1ccccc1)C(C1CC1)n1c(=O)c(-c2ccco2)nc2ccccc21 (stereo unspecified),13,21,.,-4,3
Cc1ccc(-c2nnc(SCC(=O)Nc3ccc(F)cc3F)n2Cc2ccco2)cc1,13,7,.,5,-5
O=c1c2ccccc2ncn1-c1ccc(Cl)cc1Cl,0,-6,.,-4,2
CN(C)c1ccc(NS(=O)(=O)c2ccc(Cl)cc2)cc1,23*,6,5,7,10
